Data from ChEMBL document CHEMBL1125894, “Dual-action cephalosporins: cephalosporin 3'-quaternary ammonium quinolones” (1991).
≈ marks a conversion by molar mass, not a printed value.

Tests used:
[1] = test system: Serratia marcescens; assay: In vitro antibacterial activity against Serratia marcescens SM; assay type: functional
Outline: (§1)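 Serial 2-fold dilutions in the NCCLS broth microdilution method for aerobic nonfastidious organisms, with an 18-h incubation. The value is reported as the minimum inhibitory concentration (MIC).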

[2] = test system: Escherichia coli; assay: Concentration required for 90% inhibition against 60 kDa penicillin-binding protein 3 binding using [14C]-Pen G as the radioligand.
Outline: (§2)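 Solubilized membranes from sonicated E. coli DC-0 were used. PBP binding was measured as inhibition of [14C]penicillin G binding to each PBP.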

[3] = test system: Klebsiella pneumoniae; assay: In vitro antibacterial activity against Klebsiella pneumoniae A; assay type: functional; outline: as §1
[4] = test system: Citrobacter freundii; assay: In vitro antibacterial activity against Citrobacter freundii BS 16; assay type: functional; outline: as §1
[5] = test system: Citrobacter freundii; assay: In vivo activity in murine against Citrobacter freundii BS#16 infection after sc administration.; assay type: functional
Outline: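 CD1 Swiss albino mice (18–20 g) infected intraperitoneally with 0.5 mL diluted bacterial culture suspension. Single subcutaneous treatment within 5 min, 1.0 mL at dorsal base of neck, serial dilutions spanning 0.05–250 mg/kg. Six mice per treatment and control group. ED50 (50% protective dose) derived by Reed and Muench method.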

[6] = test system: Streptococcus pneumoniae; assay: In vitro antibacterial activity against Streptococcus pneumoniae 6301; assay type: functional
Outline: (§3)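 Broth macrodilution with serial 2-fold dilutions in cation-supplemented Mueller-Hinton broth containing 10% goat serum. The value is reported as the MIC.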

[7] = test system: Pseudomonas aeruginosa; assay: In vitro antibacterial activity against Pseudomonas aeruginosa 5712; assay type: functional; outline: as §1
[8] = test system: Streptococcus pyogenes; assay: In vivo activity in murine against Streptococcus pyogenes 4 infection after sc administration.; assay type: functional
Outline: (§4)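 Mouse protection test in CD1 Swiss albino mice (18–20 g). Mice were infected intraperitoneally with 0.5 mL of a diluted bacterial suspension, then treated within 5 min with one 1.0 mL subcutaneous dose at the dorsal base of the neck. Doses ranged from 0.05 to 250 mg/kg, with six mice per group. ED50 was calculated by the Reed–Muench method.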

[9] = test system: Enterobacter cloacae; assay: In vitro antibacterial activity against Enterobacter cloacae P99; assay type: functional; outline: as §1
[10] = test system: Escherichia coli; assay: In vitro antibacterial activity against Escherichia coli 257; assay type: functional; outline: as §1
[11] = biological target: T1, Penicillin-binding protein 1B (Escherichia coli K-12) (UniProt P02919); assay: Concentration required for 90% inhibition against 90 kDa penicillin-binding protein 1b binding using [14C]-Pen G as the radioligand.; outline: as §2
T1 sequence (whole entry): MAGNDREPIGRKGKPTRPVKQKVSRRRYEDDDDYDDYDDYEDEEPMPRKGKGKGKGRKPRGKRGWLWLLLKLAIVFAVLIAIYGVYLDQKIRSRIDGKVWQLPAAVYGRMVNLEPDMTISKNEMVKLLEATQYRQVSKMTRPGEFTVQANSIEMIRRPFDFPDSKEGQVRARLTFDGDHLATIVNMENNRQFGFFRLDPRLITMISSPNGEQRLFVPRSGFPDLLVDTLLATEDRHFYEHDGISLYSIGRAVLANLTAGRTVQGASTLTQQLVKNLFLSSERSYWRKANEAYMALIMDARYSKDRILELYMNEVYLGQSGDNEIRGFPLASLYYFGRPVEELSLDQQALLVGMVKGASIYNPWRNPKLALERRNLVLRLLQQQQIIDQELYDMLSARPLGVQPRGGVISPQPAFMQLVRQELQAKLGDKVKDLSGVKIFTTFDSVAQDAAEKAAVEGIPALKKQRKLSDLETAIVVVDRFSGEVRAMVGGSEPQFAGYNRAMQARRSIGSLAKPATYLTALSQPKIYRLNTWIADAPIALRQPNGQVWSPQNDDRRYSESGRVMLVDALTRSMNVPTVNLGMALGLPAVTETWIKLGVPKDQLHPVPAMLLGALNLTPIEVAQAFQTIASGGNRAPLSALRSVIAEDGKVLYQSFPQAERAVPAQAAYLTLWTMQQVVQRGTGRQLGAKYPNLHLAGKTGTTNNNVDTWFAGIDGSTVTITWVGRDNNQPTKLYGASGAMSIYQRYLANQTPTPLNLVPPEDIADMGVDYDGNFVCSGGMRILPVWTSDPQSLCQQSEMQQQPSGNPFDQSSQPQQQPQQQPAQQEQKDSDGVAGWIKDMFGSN

[12] = test system: Enterobacter cloacae; assay: In vivo activity in murine against Enterobacter cloacae 5699 infection after sc administration.; assay type: functional; outline: as §4
[13] = test system: Staphylococcus aureus; assay: In vivo activity in murine against Staphylococcus aureus 753(MR) infection after sc administration.; assay type: functional; outline: as §4
[14] = test system: Streptococcus pneumoniae; assay: In vivo activity in murine against Streptococcus pneumoniae 6301 infection after sc administration.; assay type: functional; outline: as §4
[15] = test system: Staphylococcus aureus; assay: In vitro antibacterial activity against Staphylococcus aureus 95(MR); assay type: functional
Outline: (§5)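 Staphylococci were tested by the standard agar dilution procedure using serial 2-fold dilutions of agent. The value is reported as the MIC.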

[16] = test system: Escherichia coli; assay: In vivo activity in murine against Escherichia coli 257 infection after sc administration.; assay type: functional; details: Escherichia coli, sc; read-out: ED50; outline: as §4
[17] = test system: Staphylococcus aureus; assay: In vitro antibacterial activity against Staphylococcus aureus Smith(MS); assay type: functional; outline: as §5
[18] = test system: Enterobacter cloacae; assay: In vitro antibacterial activity against Enterobacter cloacae 5699; assay type: functional; outline: as §1
[19] = test system: Streptococcus pyogenes; assay: In vitro antibacterial activity against Streptococcus pyogenes 4; assay type: functional; outline: as §3
[20] = biological target: T2, Peptidoglycan D,D-transpeptidase MrdA (Escherichia coli K-12) (UniProt P0AD65); assay: Concentration required for 90% inhibition against 66 kDa penicillin-binding protein 2 binding using [14C]-Pen G as the radioligand.; outline: as §2
T2 sequence (whole entry): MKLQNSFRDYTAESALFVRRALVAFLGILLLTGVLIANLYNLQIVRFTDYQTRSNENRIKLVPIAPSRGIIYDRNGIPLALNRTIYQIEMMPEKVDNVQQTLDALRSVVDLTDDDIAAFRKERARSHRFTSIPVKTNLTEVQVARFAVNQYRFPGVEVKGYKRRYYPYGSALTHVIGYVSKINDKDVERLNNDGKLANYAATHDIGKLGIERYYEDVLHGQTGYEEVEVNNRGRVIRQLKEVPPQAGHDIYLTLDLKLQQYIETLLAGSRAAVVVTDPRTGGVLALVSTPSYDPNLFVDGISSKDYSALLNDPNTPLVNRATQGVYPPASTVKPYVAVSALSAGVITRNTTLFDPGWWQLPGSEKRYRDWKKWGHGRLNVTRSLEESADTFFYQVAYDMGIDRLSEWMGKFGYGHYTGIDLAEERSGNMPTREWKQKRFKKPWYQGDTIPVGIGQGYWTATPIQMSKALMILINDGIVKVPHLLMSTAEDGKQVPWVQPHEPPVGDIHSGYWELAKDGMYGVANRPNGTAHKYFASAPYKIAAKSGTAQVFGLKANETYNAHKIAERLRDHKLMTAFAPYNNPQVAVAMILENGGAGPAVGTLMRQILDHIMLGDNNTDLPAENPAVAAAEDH

[21] = test system: Escherichia coli; assay: Antibacterial activity against Escherichia coli DC-O; assay type: functional; outline: as §1

MIC [1]: 1 µg/mL (≈ 1.19 µM) | Concentration [2]: 0.1 µg/mL | MIC [3]: 0.25 µg/mL (≈ 0.299 µM) | MIC [4]: 2 µg/mL (≈ 2.39 µM) | MIC [6]: 0.5 µg/mL (≈ 0.597 µM) | MIC [7]: 16 µg/mL (≈ 19.1 µM) | MIC [9]: 1 µg/mL (≈ 1.19 µM) | MIC [10]: 0.25 µg/mL (≈ 0.299 µM) | Concentration [11]: 30 µg/mL | MIC [15]: 8 µg/mL (≈ 9.56 µM) | MIC [17]: 16 µg/mL (≈ 19.1 µM) | MIC [18]: 0.25 µg/mL (≈ 0.299 µM) | MIC [19]: 0.5 µg/mL (≈ 0.597 µM) | Concentration [20]: 100 µg/mL | MIC [21]: 0.2 µg/mL (≈ 0.239 µM)
Compound: CC(C)(O/N=C(\C(=O)N[C@@H]1C(=O)N2C(C(=O)[O-])=C(C[N+]3(C)CCN(c4c(F)cc5c(=O)c(C(=O)O)cn(CCF)c5c4F)CC3)CS[C@H]12)c1csc(N)n1)C(=O)O
ED50 [5]: 9 mg/kg | ED50 [8]: 54 mg/kg | ED50 [12]: < 5 mg/kg | ED50 [13]: 44 mg/kg | ED50 [14]: 8 mg/kg | ED50 [16]: 0.28 mg/kg
